Assay results: ChEMBL document CHEMBL1687913, “Structure-activity relationship, conformational and biological studies of temporin L analogues” (J Med Chem, 2011)
Converted amounts (≈) assume the structure as drawn. Where a SMILES comes first, the peptide text is derived from it.

How the values were obtained:
[1] = test system: Acinetobacter baumannii; assay: Antibacterial activity against Acinetobacter baumannii ATCC 19606 after 18 to 20 hrs by microbroth dilution method; assay type: functional
Outline: (§1)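 CLSI microbroth dilution, adapted. Mid-log bacteria, 2 × 10^6 CFU/mL in Mueller-Hinton broth, mixed 1:1 with MH broth holding peptide in serial 2-fold dilutions in 20% ethanol (0.75-48 μM). Incubated 18-20 h at 37 °C; growth read as A600. MIC is the lowest concentration giving 100% growth inhibition.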

[2] = test system: Acinetobacter junii; assay: Antibacterial activity against […] Acinetobacter junii RT-4 after 18 to 20 hrs by microbroth dilution method; assay type: functional; outline: as §1
[3] = test system: Enterococcus faecalis; assay: Antibacterial activity against Enterococcus faecalis ATCC 29212 after 18 to 20 hrs by microbroth dilution method; assay type: functional; outline: as §1
[4] = test system: Escherichia coli; assay: Antibacterial activity against Escherichia coli ATCC 25922 after 18 to 20 hrs by microbroth dilution method; assay type: functional; outline: as §1
[5] = test system: Escherichia coli; assay: Antibacterial activity against Escherichia coli D21 after 18 to 20 hrs by microbroth dilution method; assay type: functional; outline: as §1
[6] = test system: Pseudomonas syringae; assay: Antibacterial activity against Pseudomonas syringae pv tobaci after 18 to 20 hrs by microbroth dilution method; assay type: functional; outline: as §1
[7] = test system: Pseudomonas aeruginosa; assay: Antibacterial activity against Pseudomonas aeruginosa ATCC 15692 after 18 to 20 hrs by microbroth dilution method; assay type: functional; outline: as §1
[8] = test system: Pseudomonas aeruginosa; assay: Antibacterial activity against Pseudomonas aeruginosa ATCC 27853 after 18 to 20 hrs by microbroth dilution method; assay type: functional; outline: as §1
[9] = test system: Yersinia pseudotuberculosis; assay: Antibacterial activity against Yersinia pseudotuberculosis YPIII after 18 to 20 hrs by microbroth dilution method; assay type: functional
Outline: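 Broth microdilution adapted from CLSI. Mid-log bacteria at 2 × 10^6 CFU/mL in Mueller-Hinton broth were mixed 1:1 with MH broth containing peptide in serial 2-fold dilutions (peptide in 20% ethanol), 0.75-48 μM. Plates were incubated 18-20 h at 37 °C and growth was read as A600. MIC is the concentration giving 100% growth inhibition.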

[10] = test system: Priestia megaterium; assay: Antibacterial activity against Bacillus megaterium Bm11 after 18 to 20 hrs by microbroth dilution method; assay type: functional; outline: as §1
[11] = test system: Staphylococcus aureus; assay: Antibacterial activity against Staphylococcus aureus ATCC 25923 after 18 to 20 hrs by microbroth dilution method; assay type: functional; outline: as §1
[12] = test system: Staphylococcus aureus; assay: Antibacterial activity against Staphylococcus aureus Cowan I after 18 to 20 hrs by microbroth dilution method; assay type: functional; outline: as §1
[13] = test system: Staphylococcus capitis; assay: Antibacterial activity against Staphylococcus capitis after 18 to 20 hrs by microbroth dilution method; assay type: functional; outline: as §1
[14] = test system: Staphylococcus epidermidis; assay: Antibacterial activity against Staphylococcus epidermidis ATCC 12228 after 18 to 20 hrs by microbroth dilution method; assay type: functional; outline: as §1
[15] = test system: Streptococcus pyogenes; assay: Antibacterial activity against Streptococcus pyogenes ATCC 21547 after 18 to 20 hrs by microbroth dilution method; assay type: functional; outline: as §1
[16] = test system: Candida albicans; assay: Antifungal activity against Candida albicans ATCC 10231 after 18 to 20 hrs by microbroth dilution method; assay type: functional
Outline: (§2)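 Yeasts tested by adapted CLSI microbroth dilution in Winge medium. Peptide given in serial 2-fold dilutions (0.75-48 μM, made in 20% ethanol). Incubation 18-20 h at 30 °C, read at A600. MIC taken as the concentration giving complete (100%) growth inhibition.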

[17] = test system: Schizosaccharomyces pombe; assay: Antifungal activity against Schizosaccharomyces pombe after 18 to 20 hrs by microbroth dilution method; assay type: functional; outline: as §2
[18] = test system: Saccharomyces cerevisiae; assay: Antifungal activity against Saccharomyces cerevisiae after 18 to 20 hrs by microbroth dilution method; assay type: functional; outline: as §2
[19] = Toxicity in human erythrocytes assessed as hemolysis at 24 uM after 40 mins; assay type: cell-based, Erythrocyte; details: read-out: Activity
Outline: (§3)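 Human red blood cells suspended in 0.9% (w/v) NaCl and incubated 40 min at 37 °C with gentle mixing with serial 2-fold peptide dilutions (peptide predissolved in 20% ethanol). Spun 5 min at 900g; supernatant read at 415 nm. Cells lysed in distilled water set the 100% lysis reference.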

[20] = Toxicity in human erythrocytes assessed as hemolysis at 12 uM after 40 mins; assay type: cell-based, Erythrocyte; details: read-out: Activity; outline: as §3
[21] = Toxicity in human erythrocytes assessed as hemolysis at 6 uM after 40 mins; assay type: cell-based, Erythrocyte; details: read-out: Activity; outline: as §3
[22] = Toxicity in human erythrocytes assessed as hemolysis at 3 uM after 40 mins; assay type: cell-based, Erythrocyte; details: read-out: Activity; outline: as §3
[23] = Toxicity in human erythrocytes assessed as hemolysis at 1.5 uM after 40 mins; assay type: cell-based, Erythrocyte; details: read-out: Activity; outline: as §3

Row | SMILES | MIC [1] | MIC [2] | MIC [3] | MIC [4] | MIC [5] | MIC [6] | MIC [7] | MIC [8] | MIC [9] | MIC [10] | MIC [11] | MIC [12] | MIC [13] | MIC [14] | MIC [15] | MIC [16] | MIC [17] | MIC [18] | hemolysis at 40 min, 24 µM [19] | hemolysis at 40 min, 12 µM [20] | further results
1 | CC[C@H](C)[C@H](NC(=O)[C@H](CCCNC(=N)N)NC(=O)CNC(=O)[C@H](CC(C)C)NC(=O)[C@H](Cc1ccccc1)NC(=O)[C@H](CCCCN)NC(=O)[C@H](CO)NC(=O)[C@H](Cc1ccccc1)NC(=O)[C@H](Cc1c[nH]c2ccccc12)NC(=O)[C@H](CCC(N)=O)NC(=O)[C@@H](NC(=O)[C@@H](N)Cc1ccccc1)C(C)C)C(=O)N[C@@H](CC(C)C)C(N)=O [TEMPORIN L] | 6 µM (≈ 9.84 µg/mL) | 3 µM (≈ 4.92 µg/mL) | 6 µM (≈ 9.84 µg/mL) | 12 µM (≈ 19.7 µg/mL) | 12 µM (≈ 19.7 µg/mL) | 6 µM (≈ 9.84 µg/mL) | 24 µM (≈ 39.4 µg/mL) | > 48 µM | 3 µM (≈ 4.92 µg/mL) | 1.5 µM (≈ 2.46 µg/mL) | 3 µM (≈ 4.92 µg/mL) | 3 µM (≈ 4.92 µg/mL) | 1.5 µM (≈ 2.46 µg/mL) | 3 µM (≈ 4.92 µg/mL) | 6 µM (≈ 9.84 µg/mL) | 12 µM (≈ 19.7 µg/mL) | 6 µM (≈ 9.84 µg/mL) | 6 µM (≈ 9.84 µg/mL) | 94% | 92% | hemolysis at 40 min, 6 µM [21]: 48%; hemolysis at 40 min, 3 µM [22]: 13%; hemolysis at 40 min, 1.5 µM [23]: 3%
2 | CC[C@H](C)[C@H](NC(=O)[C@H](CCCNC(=N)N)NC(=O)CNC(=O)[C@H](CC(C)C)NC(=O)[C@H](Cc1ccccc1)NC(=O)[C@H](CCCCN)NC(=O)[C@H](CO)NC(=O)[C@H](Cc1ccccc1)NC(=O)[C@H](Cc1c[nH]c2ccccc12)NC(=O)[C@@H]1CCCN1C(=O)[C@@H](NC(=O)[C@@H](N)Cc1ccccc1)C(C)C)C(=O)N[C@@H](CC(C)C)C(N)=O (H-FVPWFSKFLGRIL-NH2) | 6 µM (≈ 9.65 µg/mL) | 6 µM (≈ 9.65 µg/mL) | 6 µM (≈ 9.65 µg/mL) | 24 µM (≈ 38.6 µg/mL) | 12 µM (≈ 19.3 µg/mL) | 6 µM (≈ 9.65 µg/mL) | 24 µM (≈ 38.6 µg/mL) | > 48 µM | 3 µM (≈ 4.83 µg/mL) | 1.5 µM (≈ 2.41 µg/mL) | 3 µM (≈ 4.83 µg/mL) | 1.5 µM (≈ 2.41 µg/mL) | 1.5 µM (≈ 2.41 µg/mL) | 1.5 µM (≈ 2.41 µg/mL) | 6 µM (≈ 9.65 µg/mL) | 6 µM (≈ 9.65 µg/mL) | 3 µM (≈ 4.83 µg/mL) | 6 µM (≈ 9.65 µg/mL) | 92% | 42% | hemolysis at 40 min, 6 µM [21]: 10%; hemolysis at 40 min, 3 µM [22]: 6%; hemolysis at 40 min, 1.5 µM [23]: 4.5%
3 | CC[C@H](C)[C@H](NC(=O)[C@H](CCCNC(=N)N)NC(=O)CNC(=O)[C@H](CC(C)C)NC(=O)[C@H](Cc1ccccc1)NC(=O)[C@H](CCCNC(=N)N)NC(=O)[C@H](CO)NC(=O)[C@H](Cc1ccccc1)NC(=O)[C@H](Cc1c[nH]c2ccccc12)NC(=O)[C@H](CCCNC(=N)N)NC(=O)[C@@H](NC(=O)[C@@H](N)Cc1ccccc1)C(C)C)C(=O)N[C@@H](CC(C)C)C(N)=O (H-FVRWFSRFLGRIL-NH2) | 6 µM (≈ 10.2 µg/mL) | 12 µM (≈ 20.4 µg/mL) | 24 µM (≈ 40.7 µg/mL) | 48 µM (≈ 81.4 µg/mL) | 24 µM (≈ 40.7 µg/mL) | 6 µM (≈ 10.2 µg/mL) | 24 µM (≈ 40.7 µg/mL) | 24 µM (≈ 40.7 µg/mL) | 6 µM (≈ 10.2 µg/mL) | 3 µM (≈ 5.09 µg/mL) | 6 µM (≈ 10.2 µg/mL) | 6 µM (≈ 10.2 µg/mL) | 6 µM (≈ 10.2 µg/mL) | 6 µM (≈ 10.2 µg/mL) | 3 µM (≈ 5.09 µg/mL) | 24 µM (≈ 40.7 µg/mL) | 12 µM (≈ 20.4 µg/mL) | 24 µM (≈ 40.7 µg/mL) | 100% | 92% | hemolysis at 40 min, 6 µM [21]: 43%; hemolysis at 40 min, 3 µM [22]: 14%; hemolysis at 40 min, 1.5 µM [23]: 6%
